Experiments:
[1] = Bio-distribution in normal control rats; assay type: in vivo, rat; conditions: for ID/g Bladder / ID/g Bone / ID/g Brain / ID/g Heart / ID/g Kidney / ID/g Large intestine / ID/g Liver / ID/g Lung / ID/g Muscle / ID/g Prostate / ID/g Small intestine / ID/g Spleen / ID/g Stomach / ID/g Thyroid: normal control rats; for percent-specific uptake in the prostate: normal healthy rats
In short: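 Healthy adult male Sprague Dawley rats (6–7 weeks, 200–250 g) given 200 µCi of Tc-99m-labelled test compound intravenously via a penile vein. Animals sacrificed at several post-injection times (1, 2, 4 and 6 h). Organs excised, weighed and counted in a well scintillation counter. %ID/g calculated against a standard of the injected dose. n=3, mean ± SD, ANOVA.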

[2] = Partition coefficient measurement log Po/w; assay type: physicochemical
[3] = Blood pharmacokinetics after intravenous administration; assay type: in vivo, rat; conditions: rats, i.v.
In short: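 Male Sprague Dawley rats (200–250 g) given 200 µCi of Tc-99m-labelled test compound via a penile vein. Blood drawn from the ocular vein at intervals over 0–120 min and counted in a well-type scintillation counter, expressed as counts per ml of blood. Peak times read from the activity–time curve.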

[4] = Stability of the radio-complex with pH and time at room temperature; assay type: physicochemical
In short: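 Labelling: 7.4 MBq pertechnetate added to 20 µg test compound (10% ethanol) with 40 µg SnCl2·2H2O, pH 7, 10 min at room temperature in the dark. pH varied from 2 to 10 and room-temperature stability followed over time. Purity by ITLC: acetone (free pertechnetate) and pyridine:acetic acid:water 3:5:1.5 (hydrolysed fraction); strips counted with a gamma probe. Triplicates, one-way ANOVA.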

[5] = Bio-distribution in MNU + TP treated rats; assay type: in vivo, rat; conditions: for percent-specific uptake in the prostate: MNU + TP treated (carcinogen-induced) rats; for ID/g Bladder / ID/g Bone / ID/g Brain / ID/g Heart / ID/g Kidney / ID/g Large intestine / ID/g Liver / ID/g Lung / ID/g Muscle / ID/g Prostate / ID/g Small intestine / ID/g Spleen / ID/g Stomach / ID/g Thyroid: MNU + TP treated rats
[6] = Paper electrophoresis; assay type: physicochemical; conditions: 300V, 1 h
In short: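 Radio-complex spotted at the central point of Whatman No. 1 paper, with sodium phosphate buffer as the mobile phase. Strip dried after the run and activity along it counted in a well-type gamma scintillation […]; the direction of migration indicates charge.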

[7] = Plasma protein binding of the radio-complex; assay type: in vitro ADME; conditions: rat plasma, 37°C up to 1 hr
In short: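 Pellet re-suspended in 5% TCA and re-centrifuged. Precipitate and supernatant counted in a well-type gamma counter; binding given as protein-bound percent of total activity.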

## Tc-99m-17-oxo-17a-aza-D-homo-5-androsten-3 β-ylphenoxyacetate [Tc-99m-17a-aza steroid]
[1]; First h
  ID/g Bladder: 1.758±0.706 ID/g
  ID/g Bone: 1.77±0.14 ID/g
  ID/g Brain: 0.217±0.065 ID/g
  ID/g Heart: 0.416±0.005 ID/g
  ID/g Kidney: 7.476±1.300 ID/g
  ID/g Large intestine: 0.654±0.294 ID/g
  ID/g Liver: 4.44±0.836 ID/g
  ID/g Lung: 3.145±0.465 ID/g
  ID/g Muscle: 0.337±0.003 ID/g
  ID/g Prostate: 0.303±0.017 ID/g
  ID/g Small intestine: 0.639±0.277 ID/g
  ID/g Spleen: 4.002±0.245 ID/g
  ID/g Stomach: 0.124±0.065 ID/g
  ID/g Thyroid: 0.35±0.053 ID/g
[1]; Fourth h
  ID/g Bladder: 1.121±0.896 ID/g
  ID/g Bone: 0.163±0.011 ID/g
  ID/g Brain: 0.133±0.027 ID/g
  ID/g Heart: 0.535±0.274 ID/g
  ID/g Kidney: 13.726±2.948 ID/g
  ID/g Large intestine: 0.635±0.079 ID/g
  ID/g Liver: 9.423±1.188 ID/g
  ID/g Lung: 3.354±2.237 ID/g
  ID/g Muscle: 0.126±0.015 ID/g
  ID/g Prostate: 0.298±0.079 ID/g
  ID/g Small intestine: 0.659±0.150 ID/g
  ID/g Spleen: 8.33±1.334 ID/g
  ID/g Stomach: 0.094±0.045 ID/g
  ID/g Thyroid: 0.422±0.095 ID/g
[1]; Second h
  ID/g Bladder: 1.71±0.550 ID/g
  ID/g Bone: 0.694±0.077 ID/g
  ID/g Brain: 0.064±0.005 ID/g
  ID/g Heart: 0.547±0.065 ID/g
  ID/g Kidney: 9.093±0.897 ID/g
  ID/g Large intestine: 0.691±0.178 ID/g
  ID/g Liver: 5.293±1.504 ID/g
  ID/g Lung: 7.207±4.919 ID/g
  ID/g Muscle: 0.462±0.241 ID/g
  ID/g Prostate: 0.518±0.133 ID/g
  ID/g Small intestine: 1.276±0.526 ID/g
  ID/g Spleen: 5.816±0.886 ID/g
  ID/g Stomach: 0.101±0.042 ID/g
  ID/g Thyroid: 0.512±0.106 ID/g
[1]; Sixth h
  ID/g Bladder: 1.840±0.724 ID/g
  ID/g Bone: 0.59±0.085 ID/g
  ID/g Brain: 0.096±0.074 ID/g
  ID/g Heart: 0.557±0.061 ID/g
  ID/g Kidney: 15.403±2.545 ID/g
  ID/g Large intestine: 0.915±0.186 ID/g
  ID/g Liver: 13.303±1.618 ID/g
  ID/g Lung: 4.292±1.191 ID/g
  ID/g Muscle: 0.160±0.06 ID/g
  ID/g Prostate: 0.269±0.182 ID/g
  ID/g Small intestine: 0.944±0.074 ID/g
  ID/g Spleen: 9.04±1.165 ID/g
  ID/g Stomach: 0.091±0.013 ID/g
  ID/g Thyroid: 0.031±0.007 ID/g
[1]; 1 h after administration
  percent-specific uptake in the prostate: 0.303%
[1]; 2 h after administration
  percent-specific uptake in the prostate: 0.518%
[1]; 4 h after administration
  percent-specific uptake in the prostate: 0.298%
[1]; 6 h after administration
  percent-specific uptake in the prostate: 0.269%
[2]
  Log Po/w: 0.118 ± 0.045
[3]
  time of first peak in blood: 50 s
  time of second peak in blood: 50 min
[4]; pH 2
  percent radiochemical purity: 92.72%
[4]; pH 4
  percent radiochemical purity: 97.24%
[4]; pH 10
  percent radiochemical yield: 86.84%
[5]; 1 h after administration
  percent-specific uptake in the prostate: 0.913%
[5]; 2 h after administration
  percent-specific uptake in the prostate: 0.825%
[5]; 4 h after administration
  percent-specific uptake in the prostate: 0.857%
[5]; 6 h after administration
  percent-specific uptake in the prostate: 0.673%
[5]; First h
  ID/g Bladder: 1.465±0.175 ID/g
  ID/g Bone: 0.437±0.237 ID/g
  ID/g Brain: 0.139±0.124 ID/g
  ID/g Heart: 0.045±0.036 ID/g
  ID/g Kidney: 6.283±0.746 ID/g
  ID/g Large intestine: 0.264±0.121 ID/g
  ID/g Liver: 3.48±0.676 ID/g
  ID/g Lung: 2.903±0.553 ID/g
  ID/g Muscle: 0.097±0.075 ID/g
  ID/g Prostate: 0.913±0.172 ID/g
  ID/g Small intestine: 0.482±0.554 ID/g
  ID/g Spleen: 3.873±0.600 ID/g
  ID/g Stomach: 0.142±0.038 ID/g
  ID/g Thyroid: 0.356±0.163 ID/g
[5]; Fourth h
  ID/g Bladder: 0.897±0.456 ID/g
  ID/g Bone: 2.24±1.062 ID/g
  ID/g Brain: 0.149±0.085 ID/g
  ID/g Heart: 0.231±0.171 ID/g
  ID/g Kidney: 7.836±1.861 ID/g
  ID/g Large intestine: 0.878±0.439 ID/g
  ID/g Liver: 8.693±0.784 ID/g
  ID/g Lung: 1.263±0.253 ID/g
  ID/g Muscle: 0.330±0.194 ID/g
  ID/g Prostate: 0.857±0.091 ID/g
  ID/g Small intestine: 0.400±0.015 ID/g
  ID/g Spleen: 4.61±0.026 ID/g
  ID/g Stomach: 0.112±0.033 ID/g
  ID/g Thyroid: 0.654±0.099 ID/g
[5]; Second h
  ID/g Bladder: 0.979±0.247 ID/g
  ID/g Bone: 1.381±0.609 ID/g
  ID/g Brain: 0.257±0.139 ID/g
  ID/g Heart: 0.404±0.217 ID/g
  ID/g Kidney: 7.37±1.162 ID/g
  ID/g Large intestine: 0.383±0.034 ID/g
  ID/g Liver: 6.767±0.496 ID/g
  ID/g Lung: 2.44±0.216 ID/g
  ID/g Muscle: 0.262±0.023 ID/g
  ID/g Prostate: 0.825±0.110 ID/g
  ID/g Small intestine: 0.563±0.037 ID/g
  ID/g Spleen: 6.76±0.911 ID/g
  ID/g Stomach: 0.091±0.029 ID/g
  ID/g Thyroid: 0.698±0.037 ID/g
[5]; Sixth h
  ID/g Bladder: 0.871±0.578 ID/g
  ID/g Bone: 2.038±1.163 ID/g
  ID/g Brain: 0.132±0.048 ID/g
  ID/g Heart: 0.337±0.054 ID/g
  ID/g Kidney: 8.08±1.784 ID/g
  ID/g Large intestine: 0.973±0.641 ID/g
  ID/g Liver: 9.673±0.457 ID/g
  ID/g Lung: 1.2±0.07 ID/g
  ID/g Muscle: 0.310±0.022 ID/g
  ID/g Prostate: 0.673±0.064 ID/g
  ID/g Small intestine: 0.378±0.193 ID/g
  ID/g Spleen: 8.77±0.645 ID/g
  ID/g Stomach: 0.069±0.023 ID/g
  ID/g Thyroid: 0.684±0.198 ID/g
[6]
  charge of the radio-complex: neutral
[7]
  Plasma protein binding: 86.23 ± 7.08%

Reference: article PMC9380797 (Indian Journal of Nuclear Medicine : IJNM : The Official …, 2022)
